From ChEMBL document CHEMBL2321690, “New betulinic acid derivatives for bevirimat-resistant human immunodeficiency virus type-1” (J Med Chem, 2013)

Key:
[1] = test system: MT4; test: Cytotoxicity against human MT4 cells for 4 days; assay type: cell-based; settings: mt4, 96 h
Procedure, shortened: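 MT4 cells cultured with various compound concentrations for 4 days. Viability read by a CytoTox-Glo luminescent cytotoxicity assay. CC50 is the concentration reducing viable cells by 50%.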

[2] = test system: Human immunodeficiency virus 1; test: Antiviral activity against 0.001 MOI bevirimat-resistant Human immunodeficiency virus 1 NL4-3 harboring gag V370A mutant infected in human MT4 cells assessed as inhibition of viral replication measured 4 days post infection by ELISA; assay type: functional, organism-based; settings: Human immunodeficiency virus 1, NL4-3, MT4, 96 h
Procedure, shortened: (§1)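 Mutations introduced into pNL4-3 by site-directed mutagenesis. MT4 cells infected with wild-type NL4-3 or resistant variant at 0.001 TCID50/cell in presence of graded compound concentrations. Supernatant p24 measured by ELISA on day 4 post-infection. IC50 is the concentration reducing p24 by 50%, reported as mean ± SD with the number of tests given per value.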

[3] = test system: Human immunodeficiency virus 1; test: Antiviral activity against 0.001 MOI wild type Human immunodeficiency virus 1 NL4-3 infected in human MT4 cells assessed as inhibition of viral replication measured 4 days post infection by ELISA; assay type: functional, organism-based; settings: Human immunodeficiency virus 1, NL4-3, MT4, 96 h; procedure, shortened: as §1

SMILES	CC50 [1] [nM]	IC50 [2] [nM]	IC50 [3] [nM]
C=C(C)[C@@H]1CC[C@]2(C(=O)NCCCCCCCCC(=O)N[C@H](C(=O)OC)C(C)C)CC[C@]3(C)[C@H](CC[C@@H]4[C@@]5(C)CC[C@H](OC(=O)CC(C)(C)C(=O)O)C(C)(C)[C@@H]5CC[C@]43C)[C@@H]12	> 10000	1240	10
C=C(C)[C@@H]1CC[C@]2(C(=O)NCCCCCCCCNC(=O)[C@H](C)NC(=O)OC(C)(C)C)CC[C@]3(C)[C@H](CC[C@@H]4[C@@]5(C)CC[C@H](OC(=O)CC(C)(C)C(=O)O)C(C)(C)[C@@H]5CC[C@]43C)[C@@H]12	> 10000	920	20
C=C(C)[C@@H]1CC[C@]2(C(=O)NCCCCCCCCCNC(=O)[C@H](CCC(N)=O)NC(=O)OC(C)(C)C)CC[C@]3(C)[C@H](CC[C@@H]4[C@@]5(C)CC[C@H](OC(=O)CC(C)(C)C(=O)O)C(C)(C)[C@@H]5CC[C@]43C)[C@@H]12	> 10000	1200	20
C=C(C)[C@@H]1CC[C@]2(C(=O)NCCCCCCCCC(=O)N[C@@H](CCC(=O)OC)C(=O)OC)CC[C@]3(C)[C@H](CC[C@@H]4[C@@]5(C)CC[C@H](OC(=O)CC(C)(C)C(=O)O)C(C)(C)[C@@H]5CC[C@]43C)[C@@H]12	> 10000	2160	180
C=C(C)[C@@H]1CC[C@]2(C(=O)NCCCCCCCCC(=O)N[C@@H](C)C(=O)OC)CC[C@]3(C)[C@H](CC[C@@H]4[C@@]5(C)CC[C@H](OC(=O)CC(C)(C)C(=O)O)C(C)(C)[C@@H]5CC[C@]43C)[C@@H]12	> 10000	420	10
C=C(C)[C@@H]1CC[C@]2(C(=O)NCCCCCCC(=O)N[C@@H](CCC(N)=O)C(=O)OC)CC[C@]3(C)[C@H](CC[C@@H]4[C@@]5(C)CC[C@H](OC(=O)CC(C)(C)C(=O)O)C(C)(C)[C@@H]5CC[C@]43C)[C@@H]12	> 10000	2460	50
C=C(C)[C@@H]1CC[C@]2(C(=O)NCCCCCCCC(=O)N[C@@H](CCC(N)=O)C(=O)OC)CC[C@]3(C)[C@H](CC[C@@H]4[C@@]5(C)CC[C@H](OC(=O)CC(C)(C)C(=O)O)C(C)(C)[C@@H]5CC[C@]43C)[C@@H]12	> 10000	> 5000	50
C=C(C)[C@@H]1CC[C@]2(C(=O)NCCCCCCCCCNC(=O)CNC(=O)OC(C)(C)C)CC[C@]3(C)[C@H](CC[C@@H]4[C@@]5(C)CC[C@H](OC(=O)CC(C)(C)C(=O)O)C(C)(C)[C@@H]5CC[C@]43C)[C@@H]12	> 10000	1040	20
C=C(C)[C@@H]1CC[C@]2(C(=O)NCCCCCCCCCNC(=O)[C@H](CC(N)=O)NC(=O)OC(C)(C)C)CC[C@]3(C)[C@H](CC[C@@H]4[C@@]5(C)CC[C@H](OC(=O)CC(C)(C)C(=O)O)C(C)(C)[C@@H]5CC[C@]43C)[C@@H]12	8300	340	40
C=C(C)[C@@H]1CC[C@]2(C(=O)NCCCCCCCCC(=O)NCC(=O)OC)CC[C@]3(C)[C@H](CC[C@@H]4[C@@]5(C)CC[C@H](OC(=O)CC(C)(C)C(=O)O)C(C)(C)[C@@H]5CC[C@]43C)[C@@H]12	> 10000	1510	10
C=C(C)[C@@H]1CC[C@]2(C(=O)NCCCCCCCCC(=O)NCC(=O)O)CC[C@]3(C)[C@H](CC[C@@H]4[C@@]5(C)CC[C@H](OC(=O)CC(C)(C)C(=O)O)C(C)(C)[C@@H]5CC[C@]43C)[C@@H]12	> 10000	480	40
C=C(C)[C@@H]1CC[C@]2(C(=O)NCCCCCCCCC(=O)N[C@H](C(=O)OC)[C@@H](C)CC)CC[C@]3(C)[C@H](CC[C@@H]4[C@@]5(C)CC[C@H](OC(=O)CC(C)(C)C(=O)O)C(C)(C)[C@@H]5CC[C@]43C)[C@@H]12	> 10000	2780	40
C=C(C)[C@@H]1CC[C@]2(C(=O)NCCCCCCCCCNC(=O)[C@H](C)NC(=O)OC(C)(C)C)CC[C@]3(C)[C@H](CC[C@@H]4[C@@]5(C)CC[C@H](OC(=O)CC(C)(C)C(=O)O)C(C)(C)[C@@H]5CC[C@]43C)[C@@H]12	> 10000	1580	50
C=C(C)[C@@H]1CC[C@]2(C(=O)NCCCCCCCCC(=O)NCCC#N)CC[C@]3(C)[C@H](CC[C@@H]4[C@@]5(C)CC[C@H](OC(=O)CC(C)(C)C(=O)O)C(C)(C)[C@@H]5CC[C@]43C)[C@@H]12	> 10000	330	150
C=C(C)[C@@H]1CC[C@]2(C(=O)NCCCCCCCNC(=O)[C@H](CCC(N)=O)NC(=O)OC(C)(C)C)CC[C@]3(C)[C@H](CC[C@@H]4[C@@]5(C)CC[C@H](OC(=O)CC(C)(C)C(=O)O)C(C)(C)[C@@H]5CC[C@]43C)[C@@H]12	> 10000	2600	10
C=C(C)[C@@H]1CC[C@]2(C(=O)NCCCCCCCCC(=O)N(C)CC#N)CC[C@]3(C)[C@H](CC[C@@H]4[C@@]5(C)CC[C@H](OC(=O)CC(C)(C)C(=O)O)C(C)(C)[C@@H]5CC[C@]43C)[C@@H]12	> 10000	2080	40
C=C(C)[C@@H]1CC[C@]2(C(=O)NCCCCCCCCC(=O)NCC#N)CC[C@]3(C)[C@H](CC[C@@H]4[C@@]5(C)CC[C@H](OC(=O)CC(C)(C)C(=O)O)C(C)(C)[C@@H]5CC[C@]43C)[C@@H]12	6490	460	30
C=C(C)[C@@H]1CC[C@]2(C(=O)NCCCCCCCCCC(=O)N[C@@H](CCC(N)=O)C(=O)OC)CC[C@]3(C)[C@H](CC[C@@H]4[C@@]5(C)CC[C@H](OC(=O)CC(C)(C)C(=O)O)C(C)(C)[C@@H]5CC[C@]43C)[C@@H]12	> 10000	700	100
C=C(C)[C@@H]1CC[C@]2(C(=O)NCCCCCCCCC(=O)N3CCC[C@H]3C(=O)OC)CC[C@]3(C)[C@H](CC[C@@H]4[C@@]5(C)CC[C@H](OC(=O)CC(C)(C)C(=O)O)C(C)(C)[C@@H]5CC[C@]43C)[C@@H]12	> 10000	880	100
C=C(C)[C@@H]1CC[C@]2(C(=O)NCCCCCCCCC(=O)N[C@@H](CCC(N)=O)C(=O)OCc3ccccc3)CC[C@]3(C)[C@H](CC[C@@H]4[C@@]5(C)CC[C@H](OC(=O)CC(C)(C)C(=O)O)C(C)(C)[C@@H]5CC[C@]43C)[C@@H]12	> 10000	2540	40
C=C(C)[C@@H]1CC[C@]2(C(=O)NCCCCCCCCC(=O)N[C@@H](Cc3ccccc3)C(=O)OC)CC[C@]3(C)[C@H](CC[C@@H]4[C@@]5(C)CC[C@H](OC(=O)CC(C)(C)C(=O)O)C(C)(C)[C@@H]5CC[C@]43C)[C@@H]12	> 10000	1290	70
C=C(C)[C@@H]1CC[C@]2(C(=O)NCCCCCCCCC(=O)N[C@@H](CCC(N)=O)C(=O)OC(C)(C)C)CC[C@]3(C)[C@H](CC[C@@H]4[C@@]5(C)CC[C@H](OC(=O)CC(C)(C)C(=O)O)C(C)(C)[C@@H]5CC[C@]43C)[C@@H]12	> 10000	810	10
C=C(C)[C@@H]1CC[C@]2(C(=O)NCCCCCCCCNC(=O)[C@H](CCC#N)NC(=O)OC(C)(C)C)CC[C@]3(C)[C@H](CC[C@@H]4[C@@]5(C)CC[C@H](OC(=O)CC(C)(C)C(=O)O)C(C)(C)[C@@H]5CC[C@]43C)[C@@H]12	> 10000	330	30
C=C(C)[C@@H]1CC[C@]2(C(=O)NCCCCCCCCNC(=O)[C@H](CCC(N)=O)NC(=O)OC(C)(C)C)CC[C@]3(C)[C@H](CC[C@@H]4[C@@]5(C)CC[C@H](OC(=O)CC(C)(C)C(=O)O)C(C)(C)[C@@H]5CC[C@]43C)[C@@H]12	> 10000	360	30
C=C(C)[C@@H]1CC[C@]2(C(=O)NCCCCCCCCNC(=O)[C@@H]3CCCN3C(=O)OC(C)(C)C)CC[C@]3(C)[C@H](CC[C@@H]4[C@@]5(C)CC[C@H](OC(=O)CC(C)(C)C(=O)O)C(C)(C)[C@@H]5CC[C@]43C)[C@@H]12	> 10000	950	40
C=C(C)[C@@H]1CC[C@]2(C(=O)N3CCN(CCCCC(=O)O)CC3)CC[C@]3(C)[C@H](CC[C@@H]4[C@@]5(C)CC[C@H](OC(=O)CC(C)(C)C(=O)O)C(C)(C)[C@@H]5CC[C@]43C)[C@@H]12	> 10000	> 3300	6
C=C(C)[C@@H]1CC[C@]2(C(=O)NCCCCCCCCNC(=O)[C@@H](NC(=O)OC(C)(C)C)C(C)C)CC[C@]3(C)[C@H](CC[C@@H]4[C@@]5(C)CC[C@H](OC(=O)CC(C)(C)C(=O)O)C(C)(C)[C@@H]5CC[C@]43C)[C@@H]12	> 10000	330	150
C=C(C)[C@@H]1CC[C@]2(C(=O)NCCCCCCCNC(=O)[C@H](C)NC(=O)OC(C)(C)C)CC[C@]3(C)[C@H](CC[C@@H]4[C@@]5(C)CC[C@H](OC(=O)CC(C)(C)C(=O)O)C(C)(C)[C@@H]5CC[C@]43C)[C@@H]12	7900	370	10
